# Laboratory results as given in paper PMC11607638 (The FASEB Journal, 2024).
# Like-named read-outs stand apart in the source and are kept apart here. Square brackets hold non-standard residues; d marks the D form. Ends that are not written are not given here. sY = N[C@@H](Cc1ccc(OS(=O)(=O)O)cc1)C(=O)O
# Legend:
# [1] = test system: SK receptor gene SKR; assay: Fura-2 calcium imaging in perifused SKR-CHO-K1 cells; assay type: cell-based, Aedes aegypti; conditions: for Reversibility of stimulation upon wash-out in perifused SKR-CHO-K1 cells: Figures 4, 5, 6; for Onset (lag time) of cytosolic calcium oscillations in SKR-CHO-K1 cells: at lower concentrations, Figures 4 and 5
# Summary of the method: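 CHO-K1 cells at 80–90% confluency were transfected in serum-free medium with pcDNA3.1(+)-SKR using jetPRIME for 24–36 h. Cells were loaded with Fura-2AM (10 µM, 50 min, 37 °C), attached to coated coverslips and perifused in HEPES buffer, pH 7.4. The 340/380 nm excitation ratio was recorded per single cell. Peptides used: SK1 300 pM–30 nM, SK2 3 nM ± devazepide 10 nM, CCK 1–100 nM. Peak area above baseline per 10 min; mean ± SEM, t-test.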
# [2] = Body weight of female mosquitoes after injection; assay type: in vivo, Aedes aegypti; conditions: for Pre-blood meal body weight among groups: DEPC water, SK2 100 μM, SK2 + proglumide (Figure 3F left)
# Summary of the method: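 Females 3 days post-eclosion were starved 12 h, given a 1 µL thoracic injection, and starved a further 24 h. They were weighed on a balance immediately before the blood meal, 30 per group.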
# [3] = test system: Aedes aegypti; assay: Blood meal size after thoracic peptide injection; assay type: in vivo; conditions: 24 h
# Summary of the method: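 Females 3 days post-eclosion, starved 12 h before and 24 h after a 1 µL thoracic injection, then blood-fed. Each mosquito was weighed before and after the meal, and intake was taken as the weight difference. SK2 was given at 50, 100 or 150 pmol/µL against DEPC water, 30 per group. For reversal, SK2 100 µM plus proglumide 14 mM (final, 1:1 mix) was injected and intake weighed 24 h later.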
# [4] = test system: mammalian cholecystokinin 1 receptor (CCK1R); assay: Fura-2 calcium imaging in isolated rat pancreatic acini; assay type: cell-based; conditions: CCK 10 pM
# Summary of the method: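 Acini came from male Sprague-Dawley rats (250–450 g) by collagenase P digestion (0.2 g/L, 2 × 10 min, 37 °C) in HEPES-buffered saline, pH 7.4. They were loaded with Fura-2AM (10 µM, 30 min) and attached to Cell-Tak- or Matrix-Gel-coated coverslips in a perifusion chamber. The buffer was the same minus BSA, amino acids and trypsin inhibitor. Fluorescence was excited alternately at 340/380 nm and the ratio recorded over time.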
# [5] = test system: SK gene SK; assay: qPCR of SK mRNA in mosquito head after peptide injection; assay type: in vivo, Aedes aegypti; conditions: after blood feeding 24 h after injection
# [6] = test system: Aedes aegypti; assay: Blood-feeding time course after thoracic peptide injection; assay type: in vivo; conditions: Figure 3C
# Summary of the method: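 Females were given 1 µL thoracic injections of DEPC water, SK1, SK2 (200 µM) or SK1+SK2 (100 µM each, final), then kept in separate cages for 24 h, 20 per group, and offered blood. Feeding was counted as complete when a mosquito stopped and no longer moved actively. Completed feeders were recorded every 10 min until all had fed; run in triplicate.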
# [7] = test system: CHO-K1 cells; assay: Fura-2 calcium imaging in un-transfected parental CHO-K1 cells; assay type: cell-based, Chinese hamster; conditions: 30 nM
# Summary of the method: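 Un-transfected CHO-K1 cells were grown in DMEM/F12 with 10% FBS, then loaded with Fura-2AM (10 µM, 50 min, 37 °C) and perifused on coated coverslips. They were exposed to SK1 or SK2 at 30 nM. Cytosolic calcium was followed as the 340/380 nm excitation ratio in single cells.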
# [8] = test system: SK receptor gene SKR; assay: qPCR of SKR mRNA in mosquito head after peptide injection; assay type: in vivo, Aedes aegypti; conditions: after blood feeding 24 h after injection
compound,measurement,setting,value
"CN1C(=O)[C@@H](NC(=O)c2cc3ccccc3[nH]2)N=C(c2ccccc2)c2ccccc21 [devazepide, reference compound]",Block of SK2-induced calcium increases in SKR-CHO-K1 cells (antagonism),[1]; devazepide 10 nM + SK2 3 nM,no longer induced any calcium increases
"NCCc1ccc(O)c(O)c1 [dopamine, reference compound]",Calcium response in SKR-CHO-K1 cells,[1]; dopamine 1 mM,no effect
CCCN(CCC)C(=O)C(CCC(=O)O)NC(=O)c1ccccc1 (centres unmarked) [proglumide],Pre-blood meal body weight among groups,[2],No difference
same,Blood intake after mixed injection vs DEPC water control,"[3]; proglumide 14 mM + SK2 100 μM, 1 μL",no significant difference
same,Blood intake after mixed injection vs single injection of SK2 at 100 μM,"[3]; proglumide 14 mM + SK2 100 μM, 1 μL, ****p < .0001 (Figure 3F)",higher
"CCK: sulfated cholecystokinin octapeptide (CCK), Tocris Cookson #1166 (D[sY]MGWMDF-NH2; UniProt P06307 96-103, looked up) [reference compound]",Calcium response in SKR-CHO-K1 cells,[1]; CCK 1 nM,no effect
same,Calcium response in SKR-CHO-K1 cells,[1]; CCK 10 nM and 100 nM,clear calcium increases
same,Reversibility of stimulation upon wash-out in perifused SKR-CHO-K1 cells,[1],readily washed out
same,Efficiency of activating SKR compared with mosquito peptide SK2,"[1]; SKR-CHO-K1, Figure 6",probably less efficiently than the mosquito peptide SK2
same,Calcium response in rat pancreatic acini,[4],robust calcium oscillations
FDDY(SO3H)GHMRF [SK1],SK mRNA expression vs DEPC water control,[5],decrease significantly
same,"Prolongation of feeding, comparison with SK2 at same concentration",[6]; SK1 200 μM,significantly less active
same,Reversibility of stimulation upon wash-out in perifused SKR-CHO-K1 cells,[1],long‐lasting even after wash‐out
same,Calcium response in SKR-CHO-K1 cells,[1]; SK1 300 pM,did not elicit any change in calcium levels
same,Calcium response in SKR-CHO-K1 cells,"[1]; SK1 at 1, 3, 10, and 30 nM (all)",robust calcium spikes
same,Onset (lag time) of cytosolic calcium oscillations in SKR-CHO-K1 cells,[1],significant lag time
same,EC50,"[1]; read-out: EC50, calcium spikes (area under the peaks above baseline, per 10 min), SK1, SKR-CHO-K1, Fura-2 F340/F380, monophasic dose-response, N = 5-7",1.18 nM
same,Calcium response in parental CHO-K1 cells,[7],no effect
same,SKR mRNA expression vs DEPC water control,[8],No difference
GGEGEQFDDY(SO3H)GHMRF [SK2],SK mRNA expression vs DEPC water control,[5],decrease significantly
same,"Prolongation of time to complete a blood meal, vs DEPC water and among peptides","[6]; SK1, SK2 at 200 μM, SK1 + SK2 at 100 μM each",stronger prolongation than SK1
same,Reversibility of stimulation upon wash-out in perifused SKR-CHO-K1 cells,[1],long‐lasting even after wash‐out
same,Calcium response in SKR-CHO-K1 cells,[1]; SK2 100 pM,did not stimulate any increases in calcium concentration
same,Calcium response in SKR-CHO-K1 cells,[1]; SK2 3 nM alone (parallel to antagonist experiment),strong calcium oscillations
same,Calcium response in SKR-CHO-K1 cells,"[1]; SK2 at 300 pM, 1, 3, 10, and 30 nM (all)",lasting calcium oscillations
same,Onset (lag time) of cytosolic calcium oscillations in SKR-CHO-K1 cells,[1],significant lag time
same,EC50,"[1]; read-out: EC50, calcium oscillations (areas under the peak above baseline per 10 min), SK2, SKR-CHO-K1, Fura-2 F340/F380, N = 5-8",0.251 nM
same,Pre-blood meal body weight among groups,[2],No difference
same,Body weight after injection at different doses,"[2]; SK2 50, 100, 150 μM (Figure 3E left)",no changes in body weight
same,Calcium response in parental CHO-K1 cells,[7],no effect
same,SKR mRNA expression vs DEPC water control,[8],No difference
same,Blood intake vs control,"[3]; SK2 50 μM (50 pmol in 1 μL), thoracic injection, 30 per group",no significant difference
